In ChEMBL document CHEMBL2163327, “Design, synthesis, and evaluation of potential prodrugs of DFMO for reductive activation” (Bioorg Med Chem Lett, 2012) one finds IC50 and Activity data, which are given here for ten molecules.

In experiment [1] the test system is Trypanosoma brucei. Kind of experiment: Antitrypanosomal activity against wild type Trypanosoma brucei bloodstream form assessed as growth inhibition after 3 days by Alamar blue assay. The format is functional, organism-based. The settings on record: 72 h. Put shortly:
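Bloodstream-form T. brucei seeded at 1 × 10³ per mL in growth medium with a range of test compound concentrations; 3 days at 37 °C, then alamarBlue added and incubation continued 16 h before reading.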
A general note: The colour change of resazurin is a common sign of viable cells or microbes.

Experiment [2] has as its system Trypanosoma brucei. Put plainly: Antitrypanosomal activity against Trypanosoma brucei bloodstream form overexpressing nitroreductase assessed as growth inhibition after 3 days by Alamar blue assay. Format: functional, organism-based. The following applies: 72 h. Summed up:
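Bloodstream-form T. brucei induced to express elevated nitroreductase, with non-induced parasites as controls. Parasites seeded at 1 × 10³ mL⁻¹ in growth medium with a range of test-compound concentrations and incubated 3 days at 37 °C. alamarBlue was then added for a further 16 h as the viability read-out.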

Experiment [3] concerns Trypanosoma brucei. Kind of experiment: Activity of His-tagged Trypanosoma brucei nitroreductase assessed as oxidation of NADH. Put shortly:
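Purified His-tagged T. brucei nitroreductase (TbNTR) incubated with test compound; NADH consumption followed as change in absorbance at 340 nm.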

A word on the IC50: it is the concentration at which inhibition is half-maximal. As for `CC1CS(=O)(=O)CCN1/N=C/c1ccc([N+](=O)[O-])o1` (configuration not stated) [NIFURTIMOX], the IC50 turned out to be 1.83 µM in the experiment with Trypanosoma brucei [1] and 0.26 µM with Trypanosoma brucei [2]. In the experiment on Trypanosoma brucei [3], the Activity came out at 423 nmol/min/mg.

Regarding `NC(CCCNC(=O)OCc1ccc([N+](=O)[O-])cc1F)(C(=O)O)C(F)F` (configuration not stated), the IC50 in the experiment on Trypanosoma brucei [1] came to 39.5 µM; in the experiment with Trypanosoma brucei [2], 39.9 µM. In addition, in the experiment with Trypanosoma brucei [3], the Activity was found to be 260 nmol/min/mg.

In the case of `NC(CCCNC(=O)OCc1ccc([N+](=O)[O-])cc1)(C(=O)O)C(F)F` (configuration not stated), the IC50 in the experiment with Trypanosoma brucei [1] is more than 100 µM. Also, in the experiment on Trypanosoma brucei [3], the Activity turned out to be 33 nmol/min/mg.

As for `O=C(NCCCC(NC(=O)OCc1ccc([N+](=O)[O-])cc1F)(C(=O)O)C(F)F)OCc1ccc([N+](=O)[O-])cc1F` (configuration not stated), the IC50 in the experiment on Trypanosoma brucei [1] is more than 100 µM. The Activity in the experiment with Trypanosoma brucei [3] is 312 nmol/min/mg.

Take `NCCCC(NC(=O)OCc1ccc([N+](=O)[O-])cc1F)(C(=O)O)C(F)F` (configuration not stated): in the experiment on Trypanosoma brucei [1], the IC50 was more than 100 µM. Further, the Activity in the experiment with Trypanosoma brucei [3] came to 227 nmol/min/mg.

`NCCCC(N)(C(=O)OCc1ccc([N+](=O)[O-])cc1F)C(F)F` (configuration not stated): the IC50 with Trypanosoma brucei [1] is more than 100 µM. Further, the Activity in the experiment with Trypanosoma brucei [3] came to 203 nmol/min/mg.

Take `NCCCC(NC(=O)OCc1ccc([N+](=O)[O-])cc1)(C(=O)O)C(F)F` (configuration not stated): in the experiment with Trypanosoma brucei [1], the IC50 was more than 100 µM. For the same molecule, in the experiment with Trypanosoma brucei [3], the Activity came out at 42 nmol/min/mg.

For `NCCCC(N)(C(=O)OCc1ccc([N+](=O)[O-])cc1)C(F)F` (configuration not stated), the IC50 in the experiment with Trypanosoma brucei [1] was more than 100 µM. Besides, the Activity in the experiment with Trypanosoma brucei [3] turned out to be 60 nmol/min/mg.

Consider `NCCCC(N)(C(=O)O)C(F)F` (configuration not stated) [EFLORNITHINE], for which, in the experiment on Trypanosoma brucei [1], the IC50 came to 8.3 µM. Further, the Activity in the experiment with Trypanosoma brucei [3] came out at 21 nmol/min/mg.

Consider `O=C(NCCCC(NC(=O)OCc1ccc([N+](=O)[O-])cc1)(C(=O)O)C(F)F)OCc1ccc([N+](=O)[O-])cc1` (configuration not stated), for which the IC50 in the experiment with Trypanosoma brucei [1] was more than 100 µM. The Activity in the experiment on Trypanosoma brucei [3] turned out to be 140 nmol/min/mg.
